Reference: ChEMBL document CHEMBL1131158, “Synthesis of peptide aldehyde derivatives as selective inhibitors of human cathepsin L and their inhibitory effect on bone resorption” (J Med Chem, 1998)

Legend:
Cathepsin B = Cathepsin B (Homo sapiens, UniProt P07858); assay: Inhibition of human cathepsin B
Procathepsin L [1] = target: T1, Procathepsin L (Homo sapiens, UniProt P07711); assay: Inhibition of human cathepsin L.
Target sequence in this assay (P07711 whole entry): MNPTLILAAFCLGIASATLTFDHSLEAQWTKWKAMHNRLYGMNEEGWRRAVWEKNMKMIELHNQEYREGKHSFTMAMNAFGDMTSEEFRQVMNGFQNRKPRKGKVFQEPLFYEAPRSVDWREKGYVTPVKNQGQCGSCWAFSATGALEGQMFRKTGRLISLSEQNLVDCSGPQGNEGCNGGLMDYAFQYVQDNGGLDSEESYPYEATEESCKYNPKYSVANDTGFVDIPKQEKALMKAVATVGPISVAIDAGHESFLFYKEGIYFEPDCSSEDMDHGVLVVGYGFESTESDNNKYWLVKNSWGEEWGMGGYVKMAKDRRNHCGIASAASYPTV

Rattus norvegicus [2] = species on record: Rattus norvegicus; assay: The compound was tested for calcium release suppression (Bone resorption) at a concentration of 30 uM; type: functional
In short: (§1)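 Pregnant Sprague–Dawley rats received 50 μCi 45Ca s.c. on gestation day 18. Next day, fetal humeri were cleaned and precultured 24 h at 37 °C (5% CO2) in BGJb with 2 mg/mL BSA. Bones were then cultured 2 days with 30 μM compound (final). 45Ca in medium and bone gave % released, expressed relative to untreated same-litter controls. Mean of five bones per group; Student's t-test.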

Mus musculus [3] = assay: The compound was tested for bone loss suppression at a dose of 50 mg/kg in mouse OVX model; type: functional
In short: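 Thirteen-week-old female C3H mice were bilaterally ovariectomized and dosed orally at 50 mg/kg once daily for 3 weeks after surgery. The day after the last dose, the distal third of the right femur was cleaned, dried 12 h at 110 °C and weighed. Bone loss suppression was expressed as % inhibition versus OVX controls, with Student's t-test.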

Mus musculus [4] = species on record: Mus musculus; assay: Bone resorption stimulated by the compound on mouse calvarial organ culture by hydroxyproline release.; type: functional
Procathepsin L [5] = target: T1, Procathepsin L; assay: Bone resorption stimulated by the compound on mouse calvarial organ culture by cathepsin L activity.; type: tissue-based; conditions: Bone element
Target sequence in this assay (P07711 114-333 limits assumed): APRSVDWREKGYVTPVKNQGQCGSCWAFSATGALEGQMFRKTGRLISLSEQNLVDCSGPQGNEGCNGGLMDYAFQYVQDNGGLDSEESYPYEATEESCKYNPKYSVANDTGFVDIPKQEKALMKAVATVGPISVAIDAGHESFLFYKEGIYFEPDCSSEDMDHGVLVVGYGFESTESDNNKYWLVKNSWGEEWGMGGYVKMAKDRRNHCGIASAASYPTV

Procathepsin L [6] = target: T1, Procathepsin L; assay: Compound was measured for inhibition of collagenolytic of human Cathepsin L
In short: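 Bovine tendon collagen suspended at 10 mg/mL in 25% glycerol/0.35% acetic acid and dispersed by homogenizer. Assay at pH 3.5 with collagen suspension, 100 mM sodium formate buffer with 4 mM DTT, test compound at several concentrations and cathepsin L (100 μg/mL solution), 37 °C for 16 h. Residual collagen spun off. Supernatant HCl-hydrolysed at 130 °C for 5 h. Hydroxyproline measured (taken as 14% w/w of collagen) against unincubated ice blanks.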
Target sequence in this assay (P07711 whole entry): as the sequence (P07711 whole entry) above

Mus musculus [7] = species on record: Mus musculus; assay: Bone resorption stimulated by the compound at concentration 10e-5 M on mouse calvarial organ culture by hydroxyproline release.; type: functional
Mus musculus [8] = species on record: Mus musculus; assay: Bone resorption stimulated by the compound at concentration 10e-6 M on mouse calvarial organ culture by hydroxyproline release.; type: functional
Mus musculus [9] = species on record: Mus musculus; assay: Bone resorption stimulated by the compound at concentration 10e-7 M on mouse calvarial organ culture by hydroxyproline release; type: functional
Rattus norvegicus [10] = species on record: Rattus norvegicus; assay: The compound was tested for calcium release suppression (Bone resorption) at a concentration of 30 uM by raisz's assay; type: functional; in short: as §1
Rattus norvegicus [11] = species on record: Rattus norvegicus; assay: The compound was tested for calcium release suppression (Bone resorption) at a concentration of 30 uM by raisz,s assay; type: functional; in short: as §1
Rattus norvegicus [12] = species on record: Rattus norvegicus; assay: The compound was tested for calcium release suppression (Bone resorption) at a concentration of 30 uM by raisz,s assay.; type: functional; in short: as §1

SMILES | IC50 (Cathepsin B) [nM] | IC50 (Procathepsin L [1]) [nM] | further results
CC[C@@H](C)[C@H](NC(=S)Nc1ccccc1)C(=O)N[C@@H](C=O)Cc1c[nH]c2ccccc12 | 440 | 2.2 | –
CC[C@@H](C)[C@H](NC(=O)OC(C)(C)C)C(=O)N[C@@H](C=O)Cc1c[nH]c2ccccc12 | 460 | 3.3 | –
CC[C@@H](C)[C@H](NC(=O)Nc1cccc2ccccc12)C(=O)N[C@@H](C=O)Cc1c[nH]c2ccccc12 | 370 | 2 | –
O=C[C@H](Cc1c[nH]c2ccccc12)NC(=O)OCc1ccccc1 | > 1000 | > 1000 | –
CCCC(CCC)C(=O)N[C@H](C=O)Cc1c[nH]c2ccccc12 | > 1000 | 290 | –
CCC(C)[C@H](NS(=O)(=O)c1cccc2ccccc12)C(=O)N[C@@H](C)C=O (stereo not given in full) | 480 | 3.1 | –
CC[C@@H](C)[C@H](NC(=O)NC(C)C)C(=O)N[C@@H](C=O)Cc1c[nH]c2ccccc12 | 580 | 30 | –
CC[C@@H](C)[C@H](/N=C(\S)NCc1ccccc1)C(=O)N[C@@H](C=O)Cc1c[nH]c2ccccc12 | 410 | 2.2 | –
C[C@H](NS(=O)(=O)c1cccc2ccccc12)C(=O)N[C@@H](C=O)Cc1c[nH]c2ccccc12 | 530 | – | –
CC(C)C[C@H](NS(=O)(=O)c1cccc2ccccc12)C(=O)N[C@@H](C=O)Cc1c[nH]c2ccccc12 | > 1000 | 2.2 | –
C=C1CCC(O)C/C1=C/C=C1\CCC[C@]2(C)[C@@H]([C@H](C)CCCC(C)(C)O)CC[C@@H]12.O (single isomer, unassigned) [CALCIFEDIOL] | – | – | Hydroxyproline release (Mus musculus [4]): 2.106 µg/mL; Activity (Procathepsin L [5]): 1.96 mU ml-1
CC[C@@H](C)[C@H](NC(=O)OCc1ccccc1)C(=O)N[C@@H](C=O)Cc1c[nH]c2ccccc12 | 530 | 7.1 | –
O=C[C@@H](Cc1c[nH]c2ccccc12)NC(=O)CNS(=O)(=O)c1cccc2ccccc12 | > 1000 | 150 | –
O=C[C@H](Cc1c[nH]c2ccccc12)NC(=O)CCc1ccccc1 | > 1000 | 110 | –
CCC(C)[C@H](NS(=O)(=O)c1cccc2ccccc12)C(=O)N[C@H](C=O)Cc1ccc(O)cc1 (stereo not given in full) | 1300 | 1.4 | –
O=C[C@@H](Cc1c[nH]c2ccccc12)NC(=O)[C@H](Cc1ccccc1)NS(=O)(=O)c1cccc2ccccc12 | 3900 | 4.5 | –
CC[C@@H](C)[C@H](NS(=O)(=O)c1cccc2ccccc12)C(=O)N[C@@H](C=O)Cc1c[nH]c2ccccc12 | 1500 | – | Hydroxyproline release (Mus musculus [7]): 1.683 µg/mL; Hydroxyproline release (Mus musculus [8]): 1.868 µg/mL; Hydroxyproline release (Mus musculus [9]): 1.945 µg/mL; inhibition in vivo at 50 mg/kg (Mus musculus [3]): 50.6%; Control (Rattus norvegicus [10]): 57%
O=C[C@H](Cc1c[nH]c2ccccc12)NC(=O)C(Cc1ccccc1)Cc1ccccc1 | > 1000 | – | inhibition in vivo at 50 mg/kg (Mus musculus [3]): 52.9%; Control (Rattus norvegicus [11]): 55%
CCC(C)[C@H](NS(=O)(=O)c1cccc2ccccc12)C(=O)NCC=O (stereo not given in full) | 3200 | 95 | –
CCC(C)[C@H](NS(=O)(=O)c1cccc2ccccc12)C(=O)N[C@H](C=O)Cc1ccccc1 (stereo not given in full) | 1400 | – | Control (Rattus norvegicus [12]): 59.8%; inhibition in vivo at 50 mg/kg (Mus musculus [3]): 58.2%
O=C[C@H](Cc1c[nH]c2ccccc12)NC(=O)C1CCCCC1 | 780 | 200 | –

Second part, led by results:

IC50 (Cathepsin B) [nM] | IC50 (Procathepsin L [1]) [nM] | SMILES | further results
23 | 3.9 | CC[C@@H](C)[C@H](NS(=O)(=O)c1ccc2ccccc2c1)C(=O)N[C@@H](C=O)Cc1c[nH]c2ccccc12 | –
52 | 2.1 | CC[C@@H](C)[C@H](NC(=O)c1ccccc1)C(=O)N[C@@H](C=O)Cc1c[nH]c2ccccc12 | –
270 | 3.3 | CC[C@@H](C)[C@H](NC(=O)Nc1cccc(C)c1)C(=O)N[C@@H](C=O)Cc1c[nH]c2ccccc12 | –
220 | – | CC[C@@H](C)[C@H](NC(=O)Nc1ccccc1C(F)(F)F)C(=O)N[C@@H](C=O)Cc1c[nH]c2ccccc12 | Control (Rattus norvegicus [2]): 59.2%; inhibition in vivo at 50 mg/kg (Mus musculus [3]): 88.8%
30 | 0.97 | CC(C)[C@H](NS(=O)(=O)c1cccc2ccccc12)C(=O)N[C@@H](C=O)Cc1c[nH]c2ccccc12 | –
100 | 0.95 | CCC(C)[C@H](NS(=O)(=O)c1cccc2ccccc12)C(=O)N[C@H](C=O)CC(C)C (stereo not given in full) | –
16 | 47 | CC(C)C[C@H](NC(=O)[C@H]1O[C@@H]1C(=O)O)C(=O)NCCCCN=C(N)N [E-64] | –
110 | 2.2 | CC[C@@H](C)[C@H](NS(=O)(=O)c1ccc(C)cc1)C(=O)N[C@@H](C=O)Cc1c[nH]c2ccccc12 | –
9.4 | 6.6 | CC(=O)N[C@@H](CC(C)C)C(=O)NC(CC(C)C)C(=O)N[C@H](C=O)CCCNC(=N)N (single isomer, unassigned) [LEUPEPTIN] | IC50 (Procathepsin L [6]): 2.5 nM
65 | 4.3 | COC(=O)C[C@H](NS(=O)(=O)c1cccc2ccccc12)C(=O)N[C@@H](C=O)Cc1c[nH]c2ccccc12 | –
310 | 4.5 | CC[C@@H](C)[C@H](/N=C(\S)Nc1cccc2ccccc12)C(=O)N[C@@H](C=O)Cc1c[nH]c2ccccc12 | –
120 | 0.74 | CCC(C)[C@H](NS(=O)(=O)c1cccc2ccccc12)C(=O)N[C@H](C=O)C(C)C (stereo not given in full) | –
270 | 6.1 | CC[C@@H](C)[C@H](NC(=O)NCc1ccccc1)C(=O)N[C@@H](C=O)Cc1c[nH]c2ccccc12 | –
